ChEMBL document CHEMBL4257581, “Discovery of Small Molecule Splicing Modulators of Survival Motor Neuron-2 (SMN2) for the Treatment of Spinal Muscular Atrophy (SMA)” (J Med Chem, 2018)

Key:
[1] = Lipophilicity, log D of the compound at pH 7.4; format: physicochemical; conditions: buffer
[2] = Drug level in Sprague-Dawley rat brain at 1 mg/kg, iv or 10 mg/kg, po after 7 hrs; format: ADME, organism-based; conditions: read-out: Drug uptake
[3] = Permeability of the compound at 5 uM after 4 hrs by PAMPA; format: ADME
[4] = Clearance in Sprague-Dawley rat at 1 mg/kg, iv or 10 mg/kg, po; format: ADME, organism-based; conditions: in vivo
[5] = AUC in Sprague-Dawley rat at 1 mg/kg, iv or 10 mg/kg, po; format: ADME, organism-based; conditions: in vivo
[6] = Oral bioavailability in Sprague-Dawley rat at 10 mg/kg; format: ADME, organism-based; conditions: in vivo
[7] = organism: Mus musculus; assay: Stabilization of SMN2 mRNA in mouse myoblasts assessed as increase in SMN protein level by ELISA relative to DMSO control
[8] = Dissociation constant, pKa of the compound; format: physicochemical
[9] = Oral bioavailability in C57BL/6 mouse at 5 mg/kg; format: ADME, organism-based; conditions: in vivo
How it was run: (§1)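 Mice received single doses of 1 mg/kg i.v. or 5 mg/kg p.o. (n = 2). The vehicle was 10% 0.1 N HCl, 10% PG, 25 (20%) Solutol and 100 mM pH 5 citrate buffer. Plasma was sampled for PK parameters.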

[10] = Plasma clearance in C57BL/6 mouse at 1 mg/kg, iv or 5 mg/kg, po; format: ADME, organism-based; how it was run: as §1
[11] = organism: Homo sapiens; assay: Stabilization of SMN2 mRNA in human spinal muscular atrophy patient derived fibroblasts by ELISA
[12] = Intrinsic clearance in mouse liver microsomes at 1 uM up to 30 mins in presence of NADPH by LC-MS/MS analysis; format: ADME, microsome; conditions: read-out: CLH
[13] = Drug level in brain in C57BL/6 mouse brain at 1 mg/kg, iv or 5 mg/kg, po; format: ADME, organism-based; conditions: in vivo, read-out: Drug uptake
[14] = AUC (0 to 7 hrs) in C57BL/6 mouse plasma at 1 mg/kg, iv or 5 mg/kg, po; format: ADME, organism-based; how it was run: as §1
[15] = Solubility of the compound at pH 6.8; format: physicochemical; conditions: buffer
[16] = Intrinsic clearance in rat liver microsomes at 1 uM up to 30 mins in presence of NADPH by LC-MS/MS analysis; format: ADME, microsome; conditions: read-out: CLH
[17] = Clearance in mouse at 1 mg/kg, iv or 10 mg/kg, po; format: ADME, organism-based; conditions: in vivo
How it was run: (§2)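 Mouse PK with dosing at 1 mg/kg i.v. and 10 mg/kg p.o.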

[18] = Drug level in mouse brain at 10 mg/kg, po after 7 hrs; format: ADME, organism-based; conditions: read-out: Drug uptake
How it was run: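 Mouse PK at 10 mg/kg p.o. Brain concentration was measured at a single time point, 7 h after the oral dose.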

[19] = AUC in mouse plasma at 10 mg/kg, po; format: ADME, organism-based
How it was run: (§3)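 Mouse PK: oral arm dosed at 10 mg/kg p.o. alongside a 1 mg/kg i.v. arm. Plasma and brain AUC were taken from the oral arm.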

[20] = Half life in mouse at 1 mg/kg, iv or 10 mg/kg, po; format: ADME, organism-based; conditions: in vivo; how it was run: as §2
[21] = Oral bioavailability in mouse at 10 mg/kg; format: ADME, organism-based; conditions: in vivo; how it was run: as §3
[22] = AUC in mouse brain at 10 mg/kg, po; format: ADME, organism-based; how it was run: as §3

SMILES: Oc1cc(-n2cccn2)ccc1-c1ccc(OC2CCNCC2)nn1
- logD [1]: 0.69

SMILES: CC1(C)CC(Oc2ccc(-c3ccc(-c4cn[nH]c4)cc3O)nn2)CC(C)(C)N1 [BRANAPLAM]
- concentration at 7 h [2]: 914 nM
- logD [1]: 2.51
- log(permeability) [3]: -4.9
- clearance [4]: 25 mL/min/kg
- AUC [5]: 3.03 µM·h
- bioavailability [6]: 63%

SMILES: CN(c1ccc(-c2cc3cccnc3cc2O)nn1)C1CC(C)(C)NC(C)(C)C1
- concentration at 7 h [2]: 68 nM
- logD [1]: 3.23
- log(permeability) [3]: -4.5
- clearance [4]: 35 mL/min/kg
- AUC [5]: 1.17 µM·h
- fold change (FC) [7]: 2.9
- bioavailability [6]: 46%

SMILES: CC1(C)CC(Nc2ccc(-c3ccc4ccccc4c3)nn2)CC(C)(C)N1
- fold change (FC) [7]: 2.3

SMILES: Oc1cc(-n2cccn2)ccc1-c1ccc(OC2CCNCC2(F)F)nn1 (stereo not drawn)
- pKa [8]: 5.89
- logD [1]: 2.59
- fold change (FC) [7]: 1.2

SMILES: CN(c1ccc(-c2ccc(-c3cn[nH]c3)cc2O)nn1)C1CC(C)(C)NC(C)(C)C1
- concentration at 7 h [2]: 58 nM
- logD [1]: 2.92
- log(permeability) [3]: -5.4
- clearance [4]: 22 mL/min/kg
- AUC [5]: 2.3 µM·h
- fold change (FC) [7]: 3.1
- bioavailability [6]: 53%

SMILES: CC1(C)CC(Oc2ccc(-c3ccc(-n4cccn4)cc3O)nn2)CC(C)(C)N1
- pKa [8]: 10.1
- logD [1]: 2.79

SMILES: CC1(C)CC(Nc2ccc(-c3cc4ccccc4s3)nn2)CC(C)(C)N1
- bioavailability [9]: 18%
- clearance [10]: 113 mL/min/kg
- fold change (FC) [11]: 1.5
- pKa [8]: 10
- microsomal CLint at 1 µM [12]: 23.5 µL/min/mg
- concentration [13]: < 2.7 nM
- logD [1]: 2.67
- AUC(0-t) [14]: 0.4 µM·h
- solubility [15]: > 1000 µM
- fold change (FC) [7]: 2.5
- microsomal CLint at 1 µM [16]: 22.6 µL/min/mg

SMILES: CN(c1ccc(-c2ccc(C#N)cc2O)nn1)C1CC(C)(C)NC(C)(C)C1
- clearance [17]: 23 mL/min/kg
- concentration at 7 h [18]: 2000 nM
- AUC [19]: 5.2 µM·h
- logD [1]: 3.2
- half-life [20]: 4.5 h
- fold change (FC) [7]: 3.1
- bioavailability [21]: 37%
- microsomal CLint at 1 µM [16]: 7 µL/min/mg

SMILES: CC1(C)CC(Oc2ccc(-c3ccc(-n4cccn4)cc3O)nn2)CC(C)(C)N1CC(F)(F)F
- logD [1]: 4.65
- fold change (FC) [7]: 1.1

SMILES: COc1cc(C#N)ccc1-c1ccc(N(C)C2CC(C)(C)NC(C)(C)C2)nn1
- fold change (FC) [7]: 2.3

SMILES: CN(c1ccc(-c2ccc(-n3cc(CO)cn3)cc2O)nn1)C1CC(C)(C)NC(C)(C)C1
- logD [1]: 2.16
- log(permeability) [3]: -5.5

SMILES: CN(c1ccc(-c2ccc(-n3ccc(N)n3)cc2O)nn1)C1CC(C)(C)NC(C)(C)C1
- concentration at 7 h [2]: < 2.4 nM
- logD [1]: 2.52
- log(permeability) [3]: -5.2
- clearance [4]: 16 mL/min/kg
- AUC [5]: 0.092 µM·h
- fold change (FC) [7]: 2.8
- bioavailability [6]: 4%

SMILES: CN(c1ccc(-c2ccc(-n3cccn3)cc2O)nn1)C1CC(C)(C)NC(C)(C)C1
- pKa [8]: 10.3
- logD [1]: 3.11
- fold change (FC) [7]: 3.1

SMILES: CN(c1ccc(-c2cc3ccccc3cc2O)nn1)C1CC(C)(C)NC(C)(C)C1
- clearance [17]: 56 mL/min/kg
- AUC [19]: 16.9 µM·h
- logD [1]: 4
- half-life [20]: 3.7 h
- fold change (FC) [7]: 2.4 to 2.5
- bioavailability [21]: 100%
- AUC [22]: 36.7 µM·h
- microsomal CLint at 1 µM [16]: 17 µL/min/mg

SMILES: CN(c1ccc(-c2cc3cnccc3cc2O)nn1)C1CC(C)(C)NC(C)(C)C1
- concentration at 7 h [2]: 630 nM
- logD [1]: 3.07
- log(permeability) [3]: -4.3
- clearance [4]: 57 mL/min/kg
- AUC [5]: 1.35 µM·h
- fold change (FC) [7]: 2.6
- bioavailability [6]: 100%

SMILES: CN(c1ccc(-c2cc3ccccc3s2)nn1)C1CC(C)(C)NC(C)(C)C1
- clearance [17]: 100 mL/min/kg
- AUC [19]: 4.9 µM·h
- logD [1]: 3.4
- half-life [20]: 3.2 h
- bioavailability [21]: 100%
- AUC [22]: 17.4 µM·h
- microsomal CLint at 1 µM [16]: 40 µL/min/mg

SMILES: Oc1cc(-c2cn[nH]c2)ccc1-c1ccc(N2C[C@H]3CNC[C@H]3C2)nn1
- logD [1]: 0.58

SMILES: CC1(C)CC(Nc2ccc(-c3cccc4ccccc34)nn2)CC(C)(C)N1
- fold change (FC) [7]: 1

SMILES: CC1(C)CC(Cc2ccc(-c3ccc(-c4cn[nH]c4)cc3O)nn2)CC(C)(C)N1
- logD [1]: 2.89
- log(permeability) [3]: -5.3

SMILES: Oc1cc(-c2cn[nH]c2)ccc1-c1ccc(N2CCC3(CCCNC3)C2)nn1 (stereo not drawn)
- logD [1]: 1.2
